Experiments:
[1] = target: T1, Cytochrome P450 3A4 (Homo sapiens, UniProt P08684); assay: (§1) Inhibition of human Cytochrome P450 3A4 by macrocycles
[2] = target: T2, Protein farnesyltransferase (Rattus norvegicus, UniProt Q02293+Q04631); assay: Inhibition of Farnesyltransferase in cells, evaluated in a radiotracer assay for farnesyltransferase inhibition (CRAFTI), in cultured H-ras-transformed Rat cells
[3] = target: Geranylgeranyl transferase type I (Homo sapiens, UniProt P49354+P53609); assay: Inhibitory activity against geranylgeranyl transferase; assay type: protein-complex assay
[4] = target: T3, Protein farnesyltransferase (Homo sapiens, UniProt P49354+P49356); assay: Inhibition of HDJ2 farnesylation in PSN-1 cells over 7 hr assay; assay type: functional, cell-based
[5] = target: T3, Protein farnesyltransferase; assay: Inhibition of HDJ2 farnesylation in PSN-1 cells over 7 hr assay in the presence of 50% human serum.; assay type: functional, cell-based
[6] = Pharmacokinetic data at 0.5 mg/kg dose given to dogs intravenously.; assay type: ADME, organism-based, Canis lupus familiaris; design: dose 0.5 mg/kg, route intravenous; conditions: dog, iv; for half-life / Vd: in vivo; for Vd: read-out: Vdss; for clearance: plasma, read-out: Clp
Summary of the method: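 Compound was given intravenously in DMSO to two dogs, in some cases as a mixture with five other compounds. Plasma levels were measured by LC-MS.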

[7] = target: T3, Protein farnesyltransferase; assay: Inhibition of human farnesyltransferase in an enzyme assay.
[8] = target: T3, Protein farnesyltransferase; assay: Inhibition of Farnesyltransferase at 10 pM enzyme concentration
[9] = Pharmacokinetic data for dose given to dogs intravenously (oral PK study in parentheses); assay type: ADME, organism-based, Canis lupus familiaris; conditions: dog, in vivo
Summary of the method: (§2)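 Dogs, two per compound, dosed intravenously in DMSO or orally as a 0.5% methocellulose suspension. Some compounds were given intravenously as a cassette with five other compounds. Plasma levels were quantitated by LCMS.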

[10] = suboptimal plasma half-life caused a10% prolongation of QTc interval in dogs at a plasma level of […]; assay type: ADME, organism-based, Canis lupus familiaris; conditions: dog
[11] = Oral bioavailability of active FTIs in dogs; assay type: ADME, organism-based, Canis lupus familiaris; conditions: dog, in vivo
[12] = Pharmacokinetic data at 1 mg/kg dose given to dogs intravenously; assay type: ADME, organism-based, Canis lupus familiaris; design: dose 1 mg/kg, route intravenous; conditions: dog, iv; summary of the method: as §2
[13] = target: T2, Protein farnesyltransferase; assay: Inhibition of Farnesyltransferase in H-ras-transformed Rat cells by radiotracer assay (CRAFTI)
[14] = target: T3, Protein farnesyltransferase; assay: Inhibition of HDJ2 farnesylation in PSN-1 cells over 7 hr assay in the presence of 50% human serum; assay type: functional, cell-based
[15] = target: T3, Protein farnesyltransferase; assay: Inhibition of Farnesyltransferase at 10 pM enzyme concentration; remark: listed apart in the source
[16] = Bioavailability in dog (dose 1 mg/kg i.v.); conditions: in vivo, iv
[17] = Clearance in dog (dose 1 mg/kg i.v.); conditions: plasma, iv
[18] = target: T1, Cytochrome P450 3A4; assay: as §1; assay type: ADME
Summary of the method: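 Pooled liver microsomes, dog (7) or human (8, 9), at 0.25 mg protein/mL were incubated 10 min with 75 µM testosterone and an NADPH-generating system, with or without compound (0.05-100 µM). 6β-Hydroxytestosterone was quantified by LC-MS/MS against a cortisone internal standard. IC50 was taken from product formed relative to the control incubation.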

[19] = target: T1, Cytochrome P450 3A4; assay: Inhibition of dog Cytochrome P450 3A by macrocycles
[20] = target: Voltage-gated inwardly rectifying potassium channel KCNH2 (Homo sapiens, UniProt Q12809); assay: Inflection point affinity for binding to K+ channel HERG.; conditions: IP
Chain of Voltage-gated inwardly rectifying potassium channel KCNH2 (Q12809 whole entry): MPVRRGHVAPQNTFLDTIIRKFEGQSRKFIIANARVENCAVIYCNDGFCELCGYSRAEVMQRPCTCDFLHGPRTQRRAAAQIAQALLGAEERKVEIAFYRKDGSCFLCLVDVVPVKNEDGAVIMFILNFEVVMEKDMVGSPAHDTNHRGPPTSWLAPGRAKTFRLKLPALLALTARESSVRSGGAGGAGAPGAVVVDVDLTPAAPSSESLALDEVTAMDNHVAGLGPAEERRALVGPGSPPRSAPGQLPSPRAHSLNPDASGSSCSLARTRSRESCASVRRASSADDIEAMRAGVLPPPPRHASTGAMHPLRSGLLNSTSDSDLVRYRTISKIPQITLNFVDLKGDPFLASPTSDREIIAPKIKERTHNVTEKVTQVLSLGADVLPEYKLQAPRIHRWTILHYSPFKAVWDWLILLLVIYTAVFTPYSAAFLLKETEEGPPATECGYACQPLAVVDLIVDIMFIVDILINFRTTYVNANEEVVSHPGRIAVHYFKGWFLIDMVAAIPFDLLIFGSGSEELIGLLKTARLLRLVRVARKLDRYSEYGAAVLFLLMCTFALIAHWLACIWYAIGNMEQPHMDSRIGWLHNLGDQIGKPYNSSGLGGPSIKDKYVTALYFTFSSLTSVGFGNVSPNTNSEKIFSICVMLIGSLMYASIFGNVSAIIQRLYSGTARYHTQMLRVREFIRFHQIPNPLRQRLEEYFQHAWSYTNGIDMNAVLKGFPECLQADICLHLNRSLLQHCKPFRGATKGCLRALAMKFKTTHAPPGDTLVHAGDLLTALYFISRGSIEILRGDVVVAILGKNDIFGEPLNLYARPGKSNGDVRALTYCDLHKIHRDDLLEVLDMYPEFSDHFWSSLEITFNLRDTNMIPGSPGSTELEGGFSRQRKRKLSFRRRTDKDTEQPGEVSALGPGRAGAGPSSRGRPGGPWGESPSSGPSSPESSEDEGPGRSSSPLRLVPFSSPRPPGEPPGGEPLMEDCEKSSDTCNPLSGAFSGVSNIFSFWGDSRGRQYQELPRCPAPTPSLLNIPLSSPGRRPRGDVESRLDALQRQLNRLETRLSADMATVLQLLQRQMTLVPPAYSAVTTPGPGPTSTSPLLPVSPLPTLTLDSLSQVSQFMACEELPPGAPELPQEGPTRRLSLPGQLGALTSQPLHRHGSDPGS

T1 sequence (P08684 whole entry): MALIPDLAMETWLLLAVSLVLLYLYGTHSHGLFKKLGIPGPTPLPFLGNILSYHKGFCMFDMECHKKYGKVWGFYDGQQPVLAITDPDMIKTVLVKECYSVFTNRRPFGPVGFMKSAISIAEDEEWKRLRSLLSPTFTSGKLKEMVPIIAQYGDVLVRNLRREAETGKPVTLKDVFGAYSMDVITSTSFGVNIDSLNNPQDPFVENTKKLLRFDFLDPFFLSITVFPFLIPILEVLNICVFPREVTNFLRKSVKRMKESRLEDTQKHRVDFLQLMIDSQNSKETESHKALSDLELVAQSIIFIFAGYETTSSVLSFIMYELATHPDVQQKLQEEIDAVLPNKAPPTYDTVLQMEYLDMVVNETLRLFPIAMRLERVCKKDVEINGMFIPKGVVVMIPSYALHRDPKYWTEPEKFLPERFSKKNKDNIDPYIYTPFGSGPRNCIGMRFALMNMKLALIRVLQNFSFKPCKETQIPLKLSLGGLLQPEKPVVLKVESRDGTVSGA

| Compound | IC50 [2] [nM] | IC50 [3] [nM] | half-life [6] [h] | Vd [6] [L/kg] | clearance [6] [mL/min/kg] | IC50 [7] [nM] | other results |
| --- | --- | --- | --- | --- | --- | --- | --- |
| N#Cc1ccc2cc1Oc1cccc(c1)-c1ccccc1N1CCC(NCc3cncn3C2)C1=O (stereo unspecified) | 0.032 | 810 | 0.88 | 0.61 | 8 | 1.3 | IC50 [1]: < 50 nM; EC50 [4]: 0.67 nM; EC50 [5]: 0.58 nM; IC50 [8]: 0.06 nM |
| N#Cc1ccc2cc1Oc1ccc(Br)c(c1)CN1CCC(NCc3cncn3C2)C1=O (stereo unspecified) | 0.19 | 9200 | 1.6 | 0.53 | 3.2 | 1.4 | IC50 [1]: 6100 nM; EC50 [4]: 1.6 nM; EC50 [5]: 1 nM |
| CN1Cc2cncn2Cc2ccc(C#N)c(c2)Oc2ccc3cccc(c3c2)N2CCC1C2=O (stereo unspecified) | 39 | 2200 | 10.1 | 0.21 | 0.26 | 4.9 | IC50 [1]: 5000 nM |
| N#Cc1ccc(Cn2cncc2CN[C@H]2CCN(Cc3cccc(Cl)c3)C2=O)cc1 | – | – | – | – | – | – | bioavailability [9]: 81%; half-life [10]: 1.1 h; bioavailability [11]: 81%; half-life ([12]; in vivo): 1.1 h; Vd ([12]; in vivo, read-out: Vdss): 0.45 L/kg; clearance ([12]; plasma, read-out: Clp): 5.8 mL/min/kg; IC50 [1]: 1000 nM |
| N#Cc1ccc2cc1Oc1cc(Cl)cc(c1)CN1CCC(NCc3cncn3C2)C1=O (stereo unspecified) | – | > 20000 | – | – | – | 23 | IC50 [13]: 6.4 nM |
| N#Cc1ccc2cc1Oc1ccc3c(c1)[C@@H](CCO3)N1CC[C@H](NCc3cncn3C2)C1=O | 1.8 | – | – | – | – | – | – |
| N#Cc1ccc2cc1Oc1ccc3cccc(c3c1)N1CC[C@@H](NCc3cncn3C2)C1=O | 4.4 | – | – | – | – | 1.6 | – |
| CN1CCc2cncn2Cc2ccc(C#N)c(c2)Oc2ccc3cccc(c3c2)N2CC[C@@H]1C2=O | 0.57 | – | – | – | – | – | – |
| N#Cc1ccc2cc1Oc1cccc(c1)CN1CC[C@@H](NCc3cncn3C2)C1=O | 0.66 | – | – | – | – | – | EC50 [4]: 6.1 nM; EC50 [14]: 13 nM; IC50 [15]: 2 nM |
| N#Cc1ccc2cc1Oc1ccc3c(c1)[C@@H](CCO3)N1CC[C@@H](NCc3cncn3C2)C1=O | 0.063 | – | – | – | – | – | Vd [16]: 0.34 L/kg; half-life [16]: 0.9 h; clearance [17]: 5.5 mL/min/kg |
| N#Cc1ccc2cc1Oc1ccc3cccc(c3c1)N1CCN(CC1=O)Cc1cncn1C2 | 0.29 | – | – | – | – | – | – |
| N#Cc1ccc2cc1Oc1ccc3cccc(c3c1)N1CC[C@H](NC(=O)Cc3cncn3C2)C1=O | 6.8 | – | 1.7 | 0.19 | 1.5 | – | IC50 [18]: 8100 nM |
| N#Cc1ccc2cc1Oc1ccc3c(c1)[C@H](CC3)N1CC[C@H](NCc3cncn3C2)C1=O | 93 | – | – | – | – | – | – |
| N#Cc1ccc2cc1Oc1ccc3cccc(c3c1)N1CC[C@@H](NC(=O)Cc3cncn3C2)C1=O | 13 | – | – | – | – | – | – |
| N#Cc1ccc2cc1Oc1cccc(c1)CN1CC[C@H](NCc3cncn3C2)C1=O | – | – | – | – | – | 54 | IC50 [13]: 13 nM |
| CN1CCc2cncn2Cc2ccc(C#N)c(c2)Oc2ccc3cccc(c3c2)N2CC[C@H]1C2=O | 0.21 | – | 1.9 | 0.25 | 1.4 | – | – |
| N#Cc1ccc2cc1Oc1ccc3c(c1)[C@@H](CC3)N1CC[C@@H](NCc3cncn3C2)C1=O | 0.22 | – | 1.7 | 0.27 | 2.1 | – | IC50 [1]: 6600 nM; IC50 [19]: 10400 nM |
| N#Cc1ccc2cc1Oc1ccc3c(c1)[C@@H](CCC3)N1CC[C@H](NCc3cncn3C2)C1=O | 0.21 | 2200 | – | – | – | 1.5 | EC50 [4]: 3 nM; EC50 [5]: 4.4 nM |
| N#Cc1ccc2cc1Oc1ccc3c(c1)[C@H](CC3)N1CC[C@@H](NCc3cncn3C2)C1=O | 41 | – | 4.2 | 0.5 | 1.3 | – | IC50 [1]: 2800 nM; IC50 [19]: 14800 nM |
| N#Cc1ccc2cc1Oc1ccc3cccc(c3c1)N1CC[C@H](NCc3cncn3C2)C1=O | 3.8 | – | – | – | – | – | EC50 [4]: 48 nM; EC50 [5]: 130 nM |
| CN1Cc2cncn2Cc2ccc(C#N)c(c2)Oc2ccc3c(c2)C(CC3)N2CCC1C2=O (stereo unspecified) | 0.64 | > 20000 | – | – | – | 1.4 | IC50 [20]: 2600 nM |
| N#Cc1ccc2cc1Oc1cccc(c1)C(c1cccc(Cl)c1)N1CCC(NCc3cncn3C2)C1=O (single isomer, unassigned; diastereomer A) | – | 820 | – | – | – | 25 | IC50 [13]: 210 nM |
| CC1c2ccc(C#N)c(c2)Oc2cccc(c2)CN2CCC(NCc3cncn31)C2=O (single isomer, unassigned; diastereomer A) | 74 | > 20000 | – | – | – | 170 | – |
| N#Cc1ccc2cc1Oc1cccc(c1)C(c1ccccc1)N1CCC(NCc3cncn3C2)C1=O (single isomer, unassigned; diastereomer B) | – | 5800 | – | – | – | 10 | IC50 [13]: 34 nM |
| N#Cc1ccc2cc1Oc1cccc(c1)C(c1cccc(Cl)c1)N1CCC(NCc3cncn3C2)C1=O (single isomer, unassigned; diastereomer B) | 200 | 7000 | – | – | – | 2.5 | – |
| CC1c2ccc(C#N)c(c2)Oc2cccc(c2)CN2CCC(NCc3cncn31)C2=O (single isomer, unassigned; diastereomer B) | 0.87 | – | 0.78 | 0.69 | 12 | 1.9 | IC50 [19]: 6100 nM |
| N#Cc1ccc2cc1Oc1cccc(c1)C(c1ccccc1)N1CCC(NCc3cncn3C2)C1=O (stereo in doubt; 26A) | 230 | 1600 | – | – | – | 58 | – |
| N#Cc1ccc2cc1Oc1ccc3cccc(c3c1)N1CCC(NCCc3cncn3C2)C1=O (stereo in doubt; 66) | 0.32 | – | – | – | – | – | Vd [16]: 0.57 L/kg; bioavailability [16]: 92%; half-life [16]: 2 h; clearance [17]: 3.9 mL/min/kg; IC50 [1]: 6000 nM; IC50 [19]: 600 nM; EC50 [4]: 4.3 nM; EC50 [5]: 7.5 nM; IC50 [15]: 0.19 nM |
| N#Cc1ccc2cc1Oc1ccc3cccc(c3c1)N1CCC(NCCc3cncn3C2)C1=O (stereo in doubt; 67) | 0.44 | – | – | – | – | – | – |
| N#Cc1ccc2cc1Oc1ccc3c(c1)[C@@H](CCC3)N1CC[C@@H](NCc3cncn3C2)C1=O [(1R,5R)-30-OXO-19-OXA-2,6,10,12-TETRAAZAHEXACYCLO[18.6.2.1^{2,5}.1^{14,18}.0^{8,12}.0^{23,27}]TRIACONTA-8,10,14(29),15,17,20(28),21,23(27)-OCTAENE-17-CARBONITRILE (STRUCTURAL MIX)] | 0.054 | 390 | 0.48 | 0.36 | 7.3 | < 1 | EC50 [4]: 0.18 nM; EC50 [14]: 0.25 nM |

— ChEMBL document CHEMBL1135455, “3-Aminopyrrolidinone farnesyltransferase inhibitors: design of macrocyclic compounds with improved pharmacokinetics and excellent cell potency” (J Med Chem, 2002)
